These results are taken from BindingDB's records for doi:10.1021/acs.jmedchem.0c01922 (University of Toronto Mississauga, 2021).

The assay has as its target T1, Histone deacetylase 11 (Homo sapiens, UniProt Q96DB2).
T1 sequence (Q96DB2 whole entry): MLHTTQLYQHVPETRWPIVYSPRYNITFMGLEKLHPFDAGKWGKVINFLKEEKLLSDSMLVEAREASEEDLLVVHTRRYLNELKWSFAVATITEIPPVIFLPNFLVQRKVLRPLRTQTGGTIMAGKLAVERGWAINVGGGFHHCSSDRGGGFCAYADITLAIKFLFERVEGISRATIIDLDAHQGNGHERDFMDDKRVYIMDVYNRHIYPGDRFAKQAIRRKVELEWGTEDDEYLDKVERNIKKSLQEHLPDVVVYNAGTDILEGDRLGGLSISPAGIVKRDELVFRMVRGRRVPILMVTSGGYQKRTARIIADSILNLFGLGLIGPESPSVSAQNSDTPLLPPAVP
The assay can be described thus: Inhibition of full length human HDAC11 using FAM-labeled acetylated peptide as substrate by electrophoretic mobility shift assay. The essentials: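 Full-length human HDAC isoform enzymatic assay by electrophoretic mobility shift, using a FAM-labelled acetylated peptide substrate. […] Values are the mean of duplicate experiments with 95% confidence intervals.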

For `O=C(NO)c1ccc(CN(Cc2cccnc2)S(=O)(=O)c2cc(F)c(F)c(F)c2F)cc1`, the IC50 was > 1000 nM.
